According to ChEMBL document CHEMBL2086356, “Identification of a novel family of BRAF(V600E) inhibitors” (J Med Chem, 2012):
Active and inactive are the calls of the source. The calls are words filed in the database; no cut-off is given here.

What was measured:
[1] = biological target: T1, Serine/threonine-protein kinase B-raf (Homo sapiens, UniProt P15056); test: Inhibition of human 6x-His tagged wild type BRAF expressed in Sf9 cells by ELISA based kinase assay
Summary of the method: (§1)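 Enzyme at about 28–30 nM was preincubated with compound for 1 h at RT, then added to glutathione-plate-bound GST-MEK-His (50 μg/mL). Reaction in HEPES pH 7.0 with MgCl2 and 100 μM ATP ran 30 min at 37 °C. Read-out was anti-phospho-MEK1/2 then HRP chemiluminescence. Run in duplicate or triplicate; IC50 from a four-parameter logistic fit.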

[2] = biological target: Serine/threonine-protein kinase B-raf (Homo sapiens, UniProt P15056, V600E); test: Inhibition of human 6x-His tagged BRAF V600E mutant expressed in Sf9 cells by ELISA based kinase assay; summary of the method: as §1
Homo sapiens [3] = species: Homo sapiens; test: Selectivity ratio of IC50 for human 6x-His tagged wild type BRAF to IC50 for human 6x-His tagged BRAF V600E mutant
[4] = biological target: RAF proto-oncogene serine/threonine-protein kinase (Homo sapiens) (UniProt P04049); test: Inhibition of CRAF assessed as residual activity at 1 uM by ELISA based kinase assay
Summary of the method: (§2)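 Single-point ELISA kinase assay at 1 μM inhibitor, reading phospho-MEK on immobilized GST-MEK-His. CRAF at 20–30 nM enzyme with 100 μM ATP; BRAF WT or V600E kinase domain (Sf9-expressed, 6xHis) under the same assay conditions. Remaining activity reported as mean of n = 3.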

FF2508 = test: Antiproliferative activity against human FF2508 cells by MTS assay; format: functional, cell-based
Summary of the method: (§3)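 451Lu melanoma cells were grown in DMEM with 5% FBS, and primary melanocytes (FOM) and fibroblasts (FF) were taken from neonatal foreskin epidermis. Cells were seeded at 5000/well, left to adhere overnight, then exposed to rising compound doses or DMSO for 72 h. Read-out was MTS absorbance at 490 nm, normalized to DMSO wells. At least 4 wells per condition; experiment done in triplicate.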

[5] = system: Serine/threonine-protein kinase B-raf (Homo sapiens), P15056 [V600E]; test: Inhibition of B-Raf V600E mutant-mediated MEK phosphorylation in human 451LU cells by Western blotting
[6] = biological target: Phosphatidylinositol 4,5-bisphosphate 3-kinase catalytic subunit gamma isoform (Homo sapiens) (UniProt P48736); test: Inhibition of PI3Kgamma assessed as residual activity at 1 uM
[7] = biological target: Phosphatidylinositol 4,5-bisphosphate 3-kinase catalytic subunit alpha isoform (Homo sapiens) (UniProt P42336); test: Inhibition of PI3Kalpha assessed as residual activity at 1 uM
[8] = biological target: T1, Serine/threonine-protein kinase B-raf; test: Inhibition of human 6x-His tagged wild type BRAF expressed in Sf9 cells assessed as residual activity at 1 uM by ELISA based kinase assay; summary of the method: as §2
[9] = Inhibition of GSK3 assessed as residual activity at 1 uM
Homo sapiens [10] = species: Homo sapiens; test: Antiproliferative activity against human 451LU cells harboring BRAF V600E mutant by MTS assay; format: functional, cell-based; summary of the method: as §3
[11] = biological target: Serine/threonine-protein kinase pim-1 (Homo sapiens) (UniProt P11309); test: Inhibition of PIM1 assessed as residual activity at 1 uM
[12] = Inhibition of p70S6K assessed as residual activity at 1 uM by scintillation counter in presence of gamma-P32 ATP
Summary of the method: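 p70S6K (20 nM) was preincubated with inhibitor at RT in 20 mM MOPS, 30 mM MgCl2, 0.8 μg/μL BSA, 5% DMSO, pH 7.0, with S6 kinase/Rsk2 peptide (3.6 μM). After 15 min, ATP was added to 100 μM with γ-32P ATP and run 30 min. Product was captured on P81 paper, washed with phosphoric acid, and counted by scintillation. Remaining activity was measured at 1 μM, mean of n = 3.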

FOM = test: Antiproliferative activity against human FOM cells by MTS assay; format: functional, cell-based; summary of the method: as §3
[13] = system: Serine/threonine-protein kinase B-raf (Homo sapiens), P15056 [V600E]; test: Inhibition of human 6x-His tagged BRAF V600E mutant expressed in Sf9 cells assessed as residual activity at 1 uM by ELISA based kinase assay; summary of the method: as §2
[14] = biological target: Serine/threonine-protein kinase PAK 1 (Homo sapiens) (UniProt Q13153); test: Inhibition of PAK1 assessed as residual activity at 1 uM
Chain of Serine/threonine-protein kinase PAK 1 (Homo sapiens) (Q13153 whole entry): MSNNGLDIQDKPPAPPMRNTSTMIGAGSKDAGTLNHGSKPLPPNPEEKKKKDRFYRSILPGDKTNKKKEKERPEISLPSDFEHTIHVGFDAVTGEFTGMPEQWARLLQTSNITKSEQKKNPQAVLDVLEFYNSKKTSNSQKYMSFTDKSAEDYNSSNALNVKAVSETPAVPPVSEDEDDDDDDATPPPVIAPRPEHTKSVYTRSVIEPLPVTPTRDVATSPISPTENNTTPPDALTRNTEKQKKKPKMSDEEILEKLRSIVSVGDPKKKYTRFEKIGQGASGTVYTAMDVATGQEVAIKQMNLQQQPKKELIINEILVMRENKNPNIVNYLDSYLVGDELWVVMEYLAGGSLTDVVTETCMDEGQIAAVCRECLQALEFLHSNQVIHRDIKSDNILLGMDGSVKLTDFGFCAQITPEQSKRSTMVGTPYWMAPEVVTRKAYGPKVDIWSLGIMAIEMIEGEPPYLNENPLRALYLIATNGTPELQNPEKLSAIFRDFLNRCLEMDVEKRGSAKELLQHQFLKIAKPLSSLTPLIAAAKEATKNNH

Chain of Serine/threonine-protein kinase B-raf (Homo sapiens, UniProt P15056, V600E) (P15056 2-766 V600E limits assumed): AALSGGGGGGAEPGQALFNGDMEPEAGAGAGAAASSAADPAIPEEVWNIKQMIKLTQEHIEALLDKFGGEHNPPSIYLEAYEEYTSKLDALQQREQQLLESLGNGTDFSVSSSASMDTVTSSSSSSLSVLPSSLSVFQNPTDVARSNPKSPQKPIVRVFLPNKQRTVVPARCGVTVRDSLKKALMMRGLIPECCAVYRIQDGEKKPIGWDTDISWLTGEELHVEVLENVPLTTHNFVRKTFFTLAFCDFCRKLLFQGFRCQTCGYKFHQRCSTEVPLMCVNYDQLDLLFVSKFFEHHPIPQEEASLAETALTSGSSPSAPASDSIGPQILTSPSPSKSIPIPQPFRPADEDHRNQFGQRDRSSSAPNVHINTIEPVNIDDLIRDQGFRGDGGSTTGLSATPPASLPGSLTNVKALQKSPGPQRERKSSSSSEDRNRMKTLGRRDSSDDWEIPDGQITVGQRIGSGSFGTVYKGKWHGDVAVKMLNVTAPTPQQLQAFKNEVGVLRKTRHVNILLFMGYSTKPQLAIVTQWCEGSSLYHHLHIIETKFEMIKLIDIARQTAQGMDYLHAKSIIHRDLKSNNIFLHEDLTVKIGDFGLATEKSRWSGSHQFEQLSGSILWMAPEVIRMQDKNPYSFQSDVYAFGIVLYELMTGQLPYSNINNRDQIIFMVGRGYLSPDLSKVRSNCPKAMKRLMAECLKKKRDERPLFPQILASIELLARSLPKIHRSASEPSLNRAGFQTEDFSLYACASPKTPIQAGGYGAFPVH
T1 sequence (P15056 whole entry): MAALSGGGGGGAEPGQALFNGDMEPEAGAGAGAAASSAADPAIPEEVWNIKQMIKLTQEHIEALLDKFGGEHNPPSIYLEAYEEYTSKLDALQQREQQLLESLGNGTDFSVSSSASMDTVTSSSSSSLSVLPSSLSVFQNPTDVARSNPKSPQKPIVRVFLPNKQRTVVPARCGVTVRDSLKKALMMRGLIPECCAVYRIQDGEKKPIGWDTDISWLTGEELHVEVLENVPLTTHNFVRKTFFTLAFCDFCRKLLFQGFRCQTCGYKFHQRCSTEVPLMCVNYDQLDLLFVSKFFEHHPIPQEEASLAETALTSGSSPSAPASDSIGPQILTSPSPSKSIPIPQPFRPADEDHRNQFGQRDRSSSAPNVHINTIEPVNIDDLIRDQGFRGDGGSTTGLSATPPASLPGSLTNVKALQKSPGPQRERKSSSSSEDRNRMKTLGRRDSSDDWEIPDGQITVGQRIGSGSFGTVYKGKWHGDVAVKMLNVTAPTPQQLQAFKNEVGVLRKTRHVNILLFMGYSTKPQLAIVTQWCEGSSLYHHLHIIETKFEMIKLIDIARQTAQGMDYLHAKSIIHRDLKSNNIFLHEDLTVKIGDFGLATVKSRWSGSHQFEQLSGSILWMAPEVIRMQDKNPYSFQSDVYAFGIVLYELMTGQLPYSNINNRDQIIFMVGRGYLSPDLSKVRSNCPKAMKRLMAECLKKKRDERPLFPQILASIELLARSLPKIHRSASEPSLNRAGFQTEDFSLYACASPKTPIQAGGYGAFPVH
Chain of Serine/threonine-protein kinase B-raf (Homo sapiens), P15056 [V600E] (P15056 whole entry V600E, canonical isoform): as the sequence (P15056 whole entry) above, with V600E counted along it
Chain of Phosphatidylinositol 4,5-bisphosphate 3-kinase catalytic subunit alpha isoform (Homo sapiens) (P42336 whole entry, canonical isoform): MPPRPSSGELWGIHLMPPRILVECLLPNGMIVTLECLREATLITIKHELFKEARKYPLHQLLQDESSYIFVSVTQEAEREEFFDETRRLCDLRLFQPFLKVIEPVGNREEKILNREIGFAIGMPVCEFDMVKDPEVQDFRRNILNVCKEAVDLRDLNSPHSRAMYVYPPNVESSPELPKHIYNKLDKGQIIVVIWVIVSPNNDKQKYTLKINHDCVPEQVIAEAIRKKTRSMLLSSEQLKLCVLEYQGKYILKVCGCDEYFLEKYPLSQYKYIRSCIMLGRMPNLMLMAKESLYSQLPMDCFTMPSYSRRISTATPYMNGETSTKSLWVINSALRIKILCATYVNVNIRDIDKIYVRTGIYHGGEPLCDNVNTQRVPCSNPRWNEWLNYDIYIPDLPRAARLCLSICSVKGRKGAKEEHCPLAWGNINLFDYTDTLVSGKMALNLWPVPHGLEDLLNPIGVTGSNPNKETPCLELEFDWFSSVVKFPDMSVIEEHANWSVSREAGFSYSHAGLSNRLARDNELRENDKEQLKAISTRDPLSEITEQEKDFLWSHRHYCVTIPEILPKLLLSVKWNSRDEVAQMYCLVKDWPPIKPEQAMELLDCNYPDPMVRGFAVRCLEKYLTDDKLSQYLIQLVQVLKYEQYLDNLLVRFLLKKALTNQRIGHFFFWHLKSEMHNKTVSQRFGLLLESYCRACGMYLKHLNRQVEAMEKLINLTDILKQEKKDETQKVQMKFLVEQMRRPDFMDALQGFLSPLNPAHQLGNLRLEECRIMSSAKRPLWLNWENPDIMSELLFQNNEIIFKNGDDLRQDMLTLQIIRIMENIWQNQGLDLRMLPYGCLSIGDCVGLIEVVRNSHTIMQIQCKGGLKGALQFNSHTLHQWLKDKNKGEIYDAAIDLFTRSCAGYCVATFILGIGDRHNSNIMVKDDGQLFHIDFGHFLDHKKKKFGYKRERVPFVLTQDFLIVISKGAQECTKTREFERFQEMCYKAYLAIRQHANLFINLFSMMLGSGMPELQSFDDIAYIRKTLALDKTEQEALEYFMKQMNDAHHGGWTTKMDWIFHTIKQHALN
Chain of Phosphatidylinositol 4,5-bisphosphate 3-kinase catalytic subunit gamma isoform (Homo sapiens) (P48736 whole entry, looked up, canonical isoform): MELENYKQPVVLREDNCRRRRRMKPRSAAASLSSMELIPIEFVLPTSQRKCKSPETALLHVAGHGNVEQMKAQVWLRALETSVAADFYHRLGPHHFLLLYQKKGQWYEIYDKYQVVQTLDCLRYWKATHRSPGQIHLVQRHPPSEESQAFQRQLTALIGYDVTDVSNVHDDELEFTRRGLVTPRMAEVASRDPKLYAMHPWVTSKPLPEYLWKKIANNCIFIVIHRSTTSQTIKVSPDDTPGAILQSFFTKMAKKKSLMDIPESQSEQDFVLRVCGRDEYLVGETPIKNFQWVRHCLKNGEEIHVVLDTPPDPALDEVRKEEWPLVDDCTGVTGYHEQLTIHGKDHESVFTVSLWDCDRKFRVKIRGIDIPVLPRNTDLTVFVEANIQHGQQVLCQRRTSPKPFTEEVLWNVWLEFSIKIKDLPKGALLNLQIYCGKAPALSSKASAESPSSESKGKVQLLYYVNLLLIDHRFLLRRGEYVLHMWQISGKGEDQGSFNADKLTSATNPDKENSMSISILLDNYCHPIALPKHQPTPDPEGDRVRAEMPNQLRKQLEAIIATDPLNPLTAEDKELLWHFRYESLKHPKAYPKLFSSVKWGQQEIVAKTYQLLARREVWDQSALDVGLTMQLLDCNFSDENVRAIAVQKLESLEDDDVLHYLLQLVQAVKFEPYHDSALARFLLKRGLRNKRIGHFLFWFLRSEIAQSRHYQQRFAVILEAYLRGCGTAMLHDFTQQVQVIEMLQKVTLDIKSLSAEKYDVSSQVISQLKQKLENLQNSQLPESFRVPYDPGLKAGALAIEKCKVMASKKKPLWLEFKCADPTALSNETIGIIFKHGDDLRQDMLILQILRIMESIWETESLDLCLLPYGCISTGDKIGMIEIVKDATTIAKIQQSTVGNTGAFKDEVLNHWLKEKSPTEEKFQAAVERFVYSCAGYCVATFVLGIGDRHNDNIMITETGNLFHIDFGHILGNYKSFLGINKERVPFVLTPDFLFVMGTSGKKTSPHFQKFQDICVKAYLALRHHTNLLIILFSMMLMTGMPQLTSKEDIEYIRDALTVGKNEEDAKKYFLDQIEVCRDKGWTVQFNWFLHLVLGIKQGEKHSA
Chain of Serine/threonine-protein kinase pim-1 (Homo sapiens) (P11309 whole entry, looked up): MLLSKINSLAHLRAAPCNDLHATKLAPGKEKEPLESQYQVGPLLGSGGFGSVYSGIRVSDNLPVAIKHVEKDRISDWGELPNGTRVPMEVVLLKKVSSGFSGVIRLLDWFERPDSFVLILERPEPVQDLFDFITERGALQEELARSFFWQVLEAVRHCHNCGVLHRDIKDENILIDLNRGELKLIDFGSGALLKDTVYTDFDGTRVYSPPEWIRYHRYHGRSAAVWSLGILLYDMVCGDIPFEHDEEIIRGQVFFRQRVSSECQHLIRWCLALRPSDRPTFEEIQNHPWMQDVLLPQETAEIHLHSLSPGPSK

Row | Compound | IC50 [1] [nM] | IC50 [2] [nM] | further results
1 | O=C1C(Sc2ncn[nH]2)=C/C(=N\S(=O)(=O)c2cccs2)c2ccccc21 | 230 | 190 | –
2 | CC(=O)Nc1ccc(S(=O)(=O)Nc2cc(Sc3nc[nH]n3)c(O)c3ccccc23)cc1 | – | 140 | –
3 | O=S(=O)(Nc1ccc(O)c2ccccc12)c1cccs1 | 9000 | 6100 | –
4 | Oc1c(C(Nc2ccccn2)c2ccco2)cc(Cl)c2cccnc12 (stereo not drawn) | 800 | – | –
5 | O=S(=O)(Nc1cc(Cl)c(O)c2ccccc12)c1cccs1 | 450 | 380 | –
6 | Cn1nnnc1Sc1cc(NS(=O)(=O)c2cccs2)c2ccccc2c1O | 320 | 250 | –
7 | O=C(/C=C/S(=O)(=O)c1ccc(Cl)cc1)c1ccc(F)cc1 | 900 | 300 | Ratio IC50 (Homo sapiens [3]): 2
8 | O=S(=O)(Nc1cc(Sc2nnc[nH]2)c(O)c2ccccc12)c1ccc(-c2ccccc2)cc1 | 220 | 80 | –
9 | O=S(=O)(Nc1cc(Sc2ncn[nH]2)c(O)c2ccccc12)c1c(F)ccc(N(Cc2ccccc2)Cc2ccccc2)c1F | 5800 | 3600 | –
10 | O=S(=O)(Nc1cc(Sc2nc[nH]n2)c(O)c2ccccc12)c1ccc2ccccc2c1 | 400 | 150 | –
11 | O=S(=O)(Nc1cc(Sc2ncn[nH]2)c(O)c2ccccc12)c1ccc(-c2ccccc2)cc1 | – | – | Activity [4]: 60%; Ratio IC50 (Homo sapiens [3]): 2; Activity (FF2508): inactive; inhibition [5]: Active; Activity [6]: 75%; Activity [7]: 75%; Activity [8]: < 10%; Activity [9]: 75%; Activity (Homo sapiens [10]): Active; Activity [11]: 75%; Activity [12]: 75%; Activity (FOM): inactive; Activity [13]: < 10%; Activity [14]: 75%
12 | O=S(=O)(Nc1cc(Sc2ccccn2)c(O)c2ccccc12)c1cccs1 | 350 | 190 | –
13 | O=S(=O)(Nc1cc(Sc2nc[nH]n2)c(O)c2ccccc12)c1ccc(C(F)(F)F)cc1 | 190 | 210 | –
14 | O=C1CCC(=O)N1c1ccc(F)c(S(=O)(=O)Nc2cc(Sc3ncn[nH]3)c(O)c3ccccc23)c1F | 680 | 670 | –
15 | CCCCCCCCS(=O)(=O)Nc1cc(Sc2nnc[nH]2)c(O)c2ccccc12 | 1660 | 720 | –
16 | CCCCCCCCCCS(=O)(=O)Nc1cc(Sc2nnc[nH]2)c(O)c2ccccc12 | 2100 | 1600 | –
17 | COc1cc(C(Nc2ccccn2)c2cc(Cl)c3cccnc3c2O)cc(Br)c1O (stereo not drawn) | 3000 | 700 | Ratio IC50 (Homo sapiens [3]): 2
18 | CC(=O)Nc1ccc(S(=O)(=O)Nc2cc(Sc3ncn[nH]3)c(O)c3ccccc23)cc1 | – | – | Ratio IC50 (Homo sapiens [3]): 2
19 | O=S(=O)(Nc1cc(Sc2ccccc2)c(O)c2ccccc12)c1cccs1 | 570 | 280 | –
20 | COc1ccc(C(c2ccc3cccnc3c2O)N2CCOCC2)cc1 (stereo not drawn) | 4000 | 900 | Ratio IC50 (Homo sapiens [3]): 2
21 | Oc1c(C(Nc2cccnc2)c2ccsc2)ccc2cccnc12 (stereo not drawn) | 2000 | 800 | Ratio IC50 (Homo sapiens [3]): 2
22 | CC(=O)N1CCc2cc(S(=O)(=O)Nc3cc(Sc4nc[nH]n4)c(O)c4ccccc34)ccc21 | 270 | 140 | –
23 | Cc1cc(C)c2c(=O)n(C(=O)c3cccs3)sc2n1 | 400 | 600 | –
24 | O=S(=O)(Nc1cc(Sc2ncn[nH]2)c(O)c2ccccc12)c1c(F)c(F)c(F)c(F)c1F | 590 | 520 | –
25 | O=S(=O)(Nc1cc(Br)c(O)c2ccccc12)c1cccs1 | 340 | 320 | –
26 | O=S(=O)(Nc1cc(Sc2cnn[nH]2)c(O)c2ccccc12)c1cccs1 | 1470 | 720 | –
27 | O=S(=O)(Nc1cc(Sc2ncc[nH]2)c(O)c2ccccc12)c1cccs1 | 170 | 120 | Ratio IC50 (Homo sapiens [3]): 2
